Two compounds from ChEMBL document CHEMBL1649328, “Assessment of pandemic and seasonal influenza A (H1N1) virus susceptibility to neuraminidase inhibitors in three enzyme activity inhibition assays” (Antimicrob Agents Chemother, 2010) can be followed below.

Holding throughout (format): functional, organism-based
Assay [1] deals with Influenza A virus. Kind of assay: Antiviral activity against influenza A (A/Hong Kong/2369/2009 (H1N1)) virus harboring neuraminidase H275Y mutant after 30 mins by MUNANA substrate based fluorometric assay. The method in brief:
(§1)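 Fluorometric NA inhibition with MUNANA (100 μM final). Titrated virus in NA-Star buffer (26 mM MES, 4 mM CaCl2, pH 6.0) was preincubated with ten half-log inhibitor dilutions (0.03–1,000 nM final) for 30 min at 37°C, then with substrate for 30 min at 37°C. The reaction was stopped with 0.1 M glycine in 25% ethanol, pH 10.7, and 4-methylumbelliferone was read at ex 365/em 450 nm. IC50 came from a Vmax·[1−x/(K+x)] fit, mean of ≥3 experiments.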

Assay [2] concerns Influenza A virus. Kind of assay: Antiviral activity against influenza A (A/North Carolina/01/2009 (H1N1)) virus harboring neuraminidase H275Y mutant after 16 to 18 hrs by fetuin substrate based colorimetric assay. The method in brief:
(§2)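 Colorimetric NA inhibition with fetuin substrate. Virus was diluted in NA-Star buffer (26 mM MES, 4 mM CaCl2, pH 6.0) to give OD549 of 0.4–0.8 after 18 h. It was preincubated with ten half-log inhibitor dilutions (0.03–1,000 nM final) for 1 h at 37°C, then with fetuin (5.5 mg/ml final) for 16–18 h at 37°C. Released sialic acid was read at 549 nm after periodate/TBA reaction and butanol extraction. IC50 came from a Vmax·[1−x/(K+x)] fit, mean of ≥2 experiments.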

In assay [3] the test system is Influenza A virus. Kind of assay: Antiviral activity against influenza A (A/Montana/02/2009 (H1N1)) virus harboring neuraminidase H275Y mutant after 16 to 18 hrs by fetuin substrate based colorimetric assay. The gist of the method: as §2
In assay [4] the test system is Influenza A virus. Kind of assay: Antiviral activity against influenza A (A/Osaka/180/2009 (H1N1)) virus harboring neuraminidase H275Y mutant after 16 to 18 hrs by fetuin substrate based colorimetric assay. The method in brief:
as §2

Assay [5] has as its system Influenza A virus. Kind of assay: Antiviral activity against influenza A (A/Singapore/57/2009 (H1N1)) virus harboring neuraminidase H275Y mutant after 16 to 18 hrs by fetuin substrate based colorimetric assay. The gist of the method:
as §2

For assay [6], the system named is Influenza A virus. As to the kind of experiment: Antiviral activity against influenza A (A/Montana/02/2009 (H1N1)) virus harboring neuraminidase H275Y mutant after 30 mins by NA-star substrate based chemiluminescent assay. The gist of the method:
(§3)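 Titrated virus in NA-Star buffer (26 mM MES, 4 mM CaCl2, pH 6.0) was preincubated with ten half-log inhibitor dilutions (0.03–1,000 nM final) for 30 min at 37°C, then with substrate for 30 min at room temperature. Accelerator solution was added and luminescence read for 0.1 s. IC50 came from a Vmax·[1−x/(K+x)] fit, mean of ≥3 experiments.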

Assay [7] concerns Influenza A virus. Kind of assay: Antiviral activity against influenza A (A/Singapore/57/2009 (H1N1)) virus harboring neuraminidase H275Y mutant after 30 mins by NA-star substrate based chemiluminescent assay. The method in brief:
as §3

Assay [8] has as its system Influenza A virus. Kind of assay: Antiviral activity against influenza A (A/North Carolina/01/2009 (H1N1)) virus harboring neuraminidase H275Y mutant after 30 mins by MUNANA substrate based fluorometric assay. The method in brief: as §1
The test system of assay [9] is Influenza A virus. As to the kind of experiment: Antiviral activity against influenza A (A/Washington/29/2009 (H1N1)) virus harboring neuraminidase H275Y mutant after 16 to 18 hrs by fetuin substrate based colorimetric assay. The gist of the method:
as §2

In assay [10] the test system is Influenza A virus. Kind of assay: Antiviral activity against influenza A (A/Osaka/180/2009 (H1N1)) virus harboring neuraminidase H275Y mutant after 30 mins by MUNANA substrate based fluorometric assay. The gist of the method:
as §1

Assay [11] deals with Influenza A virus. As to the kind of experiment: Antiviral activity against influenza A (A/Montana/02/2009 (H1N1)) virus harboring neuraminidase H275Y mutant after 30 mins by MUNANA substrate based fluorometric assay. The method in brief:
as §1

Assay [12] concerns Influenza A virus. As to the kind of experiment: Antiviral activity against influenza A (A/Hong Kong/2369/2009 (H1N1)) virus harboring neuraminidase H275Y mutant after 16 to 18 hrs by fetuin substrate based colorimetric assay. The gist of the method:
as §2

Assay [13] concerns Influenza A virus. Kind of assay: Antiviral activity against influenza A (A/Singapore/57/2009 (H1N1)) virus harboring neuraminidase H275Y mutant after 30 mins by MUNANA substrate based fluorometric assay. The method in brief: as §1
Assay [14] deals with Influenza A virus. As to the kind of experiment: Antiviral activity against influenza A (A/Hong Kong/2369/2009 (H1N1)) virus harboring neuraminidase H275Y mutant after 30 mins by NA-star substrate based chemiluminescent assay. The method in brief:
as §3

The test system of assay [15] is Influenza A virus. Kind of assay: Antiviral activity against influenza A (A/Osaka/180/2009 (H1N1)) virus harboring neuraminidase H275Y mutant after 30 mins by NA-star substrate based chemiluminescent assay. The gist of the method: as §3
In assay [16] the test system is Influenza A virus. Kind of assay: Antiviral activity against influenza A (A/North Carolina/01/2009 (H1N1)) virus harboring neuraminidase H275Y mutant after 30 mins by NA-star substrate based chemiluminescent assay. The gist of the method: as §3
Assay [17] concerns Influenza A virus. As to the kind of experiment: Antiviral activity against influenza A (A/Washington/29/2009 (H1N1)) virus harboring neuraminidase H275Y mutant after 30 mins by NA-star substrate based chemiluminescent assay. The gist of the method: as §3
Assay [18] has as its system Influenza A virus. As to the kind of experiment: Antiviral activity against influenza A (A/Washington/29/2009 (H1N1)) virus harboring neuraminidase H275Y mutant after 30 mins by MUNANA substrate based fluorometric assay. The method in brief:
as §1

Broadly, the IC50 is the midpoint of a concentration-inhibition curve. Low values mean higher potency, high ones lower potency. Turning to `CO[C@@H]([C@@H]1OC(C(=O)O)=C[C@H](NC(=N)N)[C@H]1NC(C)=O)[C@H](O)CO` [LANINAMIVIR], the IC50 in the assay with Influenza A virus [1] amounted to 1.08 nM; in the assay on Influenza A virus [2], 0.89 nM; in the assay on Influenza A virus [3], 0.82 nM; in the assay on Influenza A virus [4], 3.32 nM; in the assay with Influenza A virus [5], 1.12 nM; in the assay on Influenza A virus [6] it was 0.34 nM. The IC50 with Influenza A virus [7] was found to be 0.74 nM; in the assay with Influenza A virus [8], 0.92 nM; with Influenza A virus [9] it was 2.14 nM; in the assay on Influenza A virus [10] it was 1.43 nM; in the assay with Influenza A virus [11], 1.05 nM; with Influenza A virus [12], 2.16 nM. Also, the IC50 came out at 0.87 nM in the assay on Influenza A virus [13]; 0.78 nM in the assay with Influenza A virus [14]; 0.48 nM in the assay with Influenza A virus [15]; 0.34 nM in the assay with Influenza A virus [16]; 0.82 nM with Influenza A virus [17]; 1.19 nM in the assay with Influenza A virus [18].
With `CC(=O)N[C@H]1[C@H]([C@H](O)[C@H](O)CO)OC(C(=O)O)=C[C@@H]1NC(=N)N` [ZANAMIVIR], the IC50 came out at 1.02 nM in the assay on Influenza A virus [1]; 1.96 nM with Influenza A virus [2]; 2.38 nM in the assay on Influenza A virus [3]; 3.17 nM in the assay on Influenza A virus [4]; 2.83 nM in the assay on Influenza A virus [5]; 0.42 nM in the assay on Influenza A virus [6]. The IC50 in the assay on Influenza A virus [7] came out at 0.4 nM; in the assay on Influenza A virus [8], 1.16 nM; in the assay on Influenza A virus [9], 2.66 nM; in the assay on Influenza A virus [10], 1.29 nM; with Influenza A virus [11], 1.15 nM; in the assay on Influenza A virus [12] it was 3.61 nM. Further, the IC50 turned out to be 1 nM in the assay on Influenza A virus [13]; 0.43 nM in the assay with Influenza A virus [14]; 0.35 nM in the assay with Influenza A virus [15]; 0.42 nM with Influenza A virus [16]; 0.51 nM with Influenza A virus [17]; 0.83 nM with Influenza A virus [18].
